Screens deposited in PubChem by several laboratories.
In the library only some 5.1% were active in any assay of this set; here they are far more common.
STAT3 inh: inhibitors of IL-6 induced STAT3 signaling; U3A cells, IL-6 STAT3-luciferase reporter, luminescence; host cell line lacks STAT1; inhibition, % at 5.5 µM; 0.89% of 190,000 active;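 active = inhibition above the mean inhibition across all screened compounds plus 3 SD, cut at about 44% in these data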;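 note: 0% = DMSO only wells and 100% = 100 µM nifuroxazide control wells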
NF-kB expr up: NF-kB expression increase, human neuronal cells; NF-kB reporter expression; stronger effect = higher value; fold change at 12.5 µM; 1.6% of 190,000 active; AID 1239; in the data active = fold change above about 3.3
APP 5'UTR act: activates APP 5'UTR luciferase reporter; activation, % at 2 µM; 1% of 190,000 active; SH-SY5Y APP 5'UTR luciferase reporter, luminescence; zero percent = DMSO vehicle wells;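 active = activation above a set limit, based on mean plus 3 SD of controls, cut at about 140% in these data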
STAT1 activator: increases IFN-gamma driven STAT1 reporter signal; 2.6% of 200,000 active; NIH 3T3 STAT1-luciferase reporter, luminescence; 100% = IFN-gamma alone, no compound; activation (% of control), % at 5.5 µM; AID 932;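 active = activation above the screen-wide mean activation plus 3 SD, cut at about 130% in these data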;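 note: raw ratio to IFN-gamma control signal so 100% means no change and 0% no light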
STAT3 act: STAT3 signaling activation. 0.91% of 190,000 active. AID 871. U3A cells, IL-6 STAT3-luciferase reporter, luminescence; 100% = signal with IL-6 EC80 alone. activation (% of control), % at 5.6 µM;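 active = activation above the screen-wide mean of compound activation plus 3 SD, cut at about 130% in these data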;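 note: 0% = background luminescence of wells with medium and substrate only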
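Detection: reporter luminescence signal / Assay system: STAT1-lacking human U3A cells, STAT3 luciferase reporter / Incubation: compound pre-incubation 1 h before IL-6, then 6 h stimulation at 37 °C / Control set: IL-6-only high control / Read-out: % activation relative to IL-6 control / Probe or stimulus: Interleukin-6, 33 ng/mL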
STAT1 inh: STAT1 signaling inhibition; NIH 3T3 STAT1-luciferase reporter, IFN-gamma, luminescence; inhibition, % at 5.5 µM; 0.35% of 200,000 active;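 active = inhibition above a set limit, the mean inhibition across all tested compounds plus 3 SD, cut at about 34% in these data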;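 note: 0% = IFN-gamma with DMSO and 100% = IFN-gamma with 300 µM nifuroxazide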
* marks the source's active call; other numbers are inactive results; nt = no result shown.

SMILES	STAT3 inh	NF-kB expr up	APP 5'UTR act	STAT1 activator	STAT3 act	STAT1 inh
Cc1ccc(NC(=O)Cn2nc(C)c(S(=O)(=O)N(C)C)c2C)cc1C	-8	0.9	36	99	106	1
Clc1ccc2nc(CSc3nc4ccccc4o3)cn2c1	19	3.1	72	120	87	-22
NC(=O)c1ccccc1NS(=O)(=O)c1ccccc1	1	1.5	-7	100	99	0
COc1ccc(Nc2nc3c([nH]2)c(=O)[nH]c(=O)n3C)cc1	14	1.1	9	93	94	7
COc1ccc(CCNC(=O)COC(=O)c2ccc(N3CCCC3=O)cc2)cc1	0	1.1	-6	101	101	-2
O=S(=O)(NCc1cc(-c2ccccc2Cl)no1)c1ccccc1	12	1	-21	96	95	4
CCCC1=C(C(=O)OCC)C(c2ccc(OC)c(C)c2OC)C(C#N)=C(N)O1 (stereo not given)	4	1.3	9	109	100	-10
Cc1ccsc1/C=N/Nc1cccc(C(=O)O)c1	49*	14*	-42	18	61	89*
CSc1ccccc1-c1nnc(-c2ccc(C)cc2)o1	-33	5*	80	146*	132	-51
COc1ccccc1/C=C/C=N/NC(=O)c1ccccn1	28	4.6*	121	133*	80	-35
CC1CCc2nc(NC(=O)Cc3cccs3)sc2C1 (stereo not given)	-2	4.3*	105	143*	105	-46
O=C(/C=C/c1ccc2c(c1)OCO2)Nc1nc2ccccc2s1	-2	1.1	156*	146*	97	-51
O=C1CCC/C(=N/NC(=O)C2CCN(S(=O)(=O)c3cccs3)CC2)C1	5	1.2	13	104	103	-4
c1ccc2sc(NC3=NCN(CCN4CCOCC4)CN3)nc2c1	13	0.97	4	96	91	2
Cc1nc2c(sc3nc4c(cc32)COC(C)(C)C4)c(=O)n1CC(=O)NCc1ccco1	-10	2.5	5	131*	111	-34
COc1cc(C(C(=O)NCc2ccccc2)N(Cc2ccco2)C(=O)c2cnccn2)cc(OC)c1OC (stereo not given)	6	0.89	-14	95	100	6
Oc1c(Br)cc(Br)cc1/C=N/c1nc2c(s1)CCCC2	-12	1.1	6	103	114	-3
O=C(NCc1ccccc1)c1cccc(COc2cc(Cl)ccc2Cl)c1	-12	1.5	21	135*	109	-39
O=C(Nc1ccccc1O)c1c(O)c2c([nH]c1=O)CCCC2	-2	4.5*	88	108	107	-8
O=C(Nc1nccs1)c1sc2cc(Cl)ccc2c1Cl	-34	3.1	128	146*	130	-52
O=C(COc1ccc(Cl)cc1[N+](=O)[O-])N1CCCCCC1	0	0.93	-24	102	102	-5
Cc1ccc(-c2cc(NC(=O)CCl)n(-c3ccccc3)n2)cc1	24	3	28	100	80	0
CCCOc1ccc(NC(=O)OC2CCN(C)CC2)cc1	-10	1.3	0	98	109	2
COc1ccc(/C=N/Nc2nnc(-c3ncc[nH]3)c3ccccc23)cc1	33	0.94	65	142*	74	-47
C(=N\Nc1nc(-c2ccccc2)cs1)/c1cccs1	-14	7.4*	47	145*	122	-54
SMILES	STAT3 inh	NF-kB expr up	APP 5'UTR act	STAT1 activator	STAT3 act	STAT1 inh
Oc1oc(-c2cccc3ccccc23)nc1/C=N/c1nccs1	2	1.2	-20	92	101	9
O=C(N/N=C1/CCCc2ccccc21)C(c1ccccc1)c1ccccc1	1	1.1	-8	99	103	1
Cc1ccc(NC(=O)c2ccc3c(c2)nnn3C)cc1	23	1.9	45	115	86	-17
COc1ccc(S(=O)(=O)Nc2ccc(O)c3ccccc23)cc1	-37	0.73	-9	99	134*	2
COc1ccc(C2=NOC(C(=O)N(C)Cc3ccccc3)C2)cc1 (stereo not given)	1	1.4	24	104	100	-3
Cc1ccc(C(=O)Nc2ccc(N3CCCC3)cc2)c(C)c1	19	1.1	8	103	92	-4
Cc1sc(NC(=O)c2ccc(Br)s2)c(C(N)=O)c1C	-102	5.2*	108	146*	185*	-49
CCc1ccc(OCCNC(=O)c2ccccc2SCc2ccccc2)cc1	-27	0.66	0	95	134*	6
CCOc1ncccc1C(=O)N1CCN(c2cccc(C)c2C)CC1	-13	3.9*	-95	97	120	1
Cc1ccc(-c2cc(C(F)(F)F)c(C#N)c(SCC(=O)O)n2)cc1	-39	1	4	98	135*	0
O=C(c1ccccc1)n1ccc(-c2cnc(-c3ccccc3)s2)n1	28	6*	141*	123	81	-25
Cc1ccc(/C=C2\CCC(C3CCCC3)C2=O)cc1 (stereo not given)	-3	1.6	157*	102	107	-2
COC(=O)c1cccc(NC(=O)c2cccc(OC)c2)c1	-7	1.7	83	131*	108	-34
Nn1c(=O)c2ccccc2n2c(SCc3ccc(C(F)(F)F)cc3)nnc12	12	1.4	-6	98	90	2
CCCNC(=O)C1CCN(S(=O)(=O)c2cccc3nonc23)CC1	-4	1	0	98	105	1
CS(=O)(=O)c1ccc2nc(NC(=O)C3CCCO3)sc2c1 (stereo not given)	4	0.98	32	124	99	-29
C=CCn1c(CCCNC(=O)c2ccccc2OC)nc2ccccc21	4	1.3	7	88	101	13
c1ccc(COc2ccc(OCCOCCn3cncn3)cc2)cc1	16	3.6*	154*	120	89	-21
CCCCCOc1ccc(CN2CCOCC2)cc1Cl	-1	1.9	144*	116	106	-15
O=C(Nc1ccccc1Oc1ccccc1)c1cc([N+](=O)[O-])ccc1Cl	2	0.64	2	96	98	5
Cc1ccc(OC/C(=N\O)C(C)(C)C)c([N+](=O)[O-])c1	-1	1.8	24	111	101	-11
Cc1ccc(CC(=O)NC2CCSC2=O)cc1 (stereo not given)	5	1	-5	104	97	-7
COc1cccc(N=c2oc3ccc(OC)cc3cc2-c2nc3ccccc3[nH]2)c1	-56	3.1	90	135*	151*	-38
FC(F)(F)c1ccc(Oc2ccc3cc(Br)ccc3c2)nc1	10	1.1	1	101	94	-1
O=C1Nc2ccccc2C1(O)c1ccccc1 (stereo not given)	7	0.92	-12	98	99	1
COc1ccc(/C=N/n2c(-c3cccs3)n[nH]c2=S)cc1	24	5.2*	8	107	82	-8
O=C(Nc1ccc(N2CCCC2)c(Cl)c1)c1ccco1	35	8.3*	286*	143*	75	-47
O=C(CCN1C(=O)c2cccc3cccc(c23)C1=O)N1CCOCC1	19	2	33	129*	87	-33
Cc1ccc(C2=NN(S(C)(=O)=O)C(c3ccc4nccnc4c3)C2)cc1 (stereo not given)	-6	2	17	123	103	-22
